Source: PubChem
This is a sample that favours compounds with a hit; in the whole collection about 2.7% have one here.
PAFAH1B2 FP inh: PAFAH1B2 enzyme inhibitors, primary screen, biochemical, fluorescence polarization, human | Platelet-activating factor acetylhydrolase IB subunit alpha2 (Homo sapiens), P68402 | recombinant PAFAH1B2, FP-rhodamine activity probe | inhibition, % at 3.39 µM | 340,000 tested, 1.2% active | AID 492953, 2010;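 active = inhibition above the mean of all tested compounds plus 3 SD, cut at about 24% in these data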;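 also: 0% = enzyme with DMSO and 100% = wells lacking PAFAH1B2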
Target sequence (P68402 whole entry, looked up): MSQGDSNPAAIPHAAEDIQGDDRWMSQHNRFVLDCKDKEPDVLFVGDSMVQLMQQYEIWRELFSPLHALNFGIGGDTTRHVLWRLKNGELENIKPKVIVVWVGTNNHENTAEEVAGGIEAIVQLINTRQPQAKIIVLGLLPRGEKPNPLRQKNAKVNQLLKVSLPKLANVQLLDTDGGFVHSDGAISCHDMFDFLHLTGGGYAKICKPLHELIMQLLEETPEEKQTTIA
PAFAH2 FP inh: PAFAH2 enzyme inhibitors, primary screen, biochemical, fluorescence polarization, human; recombinant PAFAH2, FP-rhodamine activity probe; AID 492956, 2010; 340,000 tested, 0.99% active; inhibition, % at 3.39 µM;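 active = inhibition above the mean over all tested compounds plus 3 SD, cut at about 30% in these data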;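 also: inhibitors block probe labeling of enzyme so polarization drops; 0% = enzyme with DMSO and 100% = wells lacking PAFAH2 protein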
PAFAH1B3 inh: PAFAH1B3 enzyme inhibitors, primary screen, biochemical, fluorescence polarization, human | recombinant PAFAH1B3, FP-rhodamine probe | inhibition, % at 3.39 µM | Platelet-activating factor acetylhydrolase IB subunit alpha1 (Homo sapiens), Q15102 | 340,000 tested, 0.28% active;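 active = inhibition above the screen-wide average of all tested compounds plus 3 SD, cut at about 25% in these data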;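 also: 0% = enzyme with DMSO only and 100% = wells lacking PAFAH1B3 protein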
Target sequence (Q15102 whole entry, looked up): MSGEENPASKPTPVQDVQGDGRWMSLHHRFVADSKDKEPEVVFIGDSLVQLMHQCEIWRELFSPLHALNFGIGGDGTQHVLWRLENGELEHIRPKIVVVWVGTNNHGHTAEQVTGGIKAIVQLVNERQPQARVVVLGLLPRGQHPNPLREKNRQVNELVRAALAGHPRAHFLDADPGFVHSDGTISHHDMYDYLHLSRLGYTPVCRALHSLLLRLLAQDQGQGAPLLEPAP
pPAFAH inh: pPAFAH enzyme inhibitors, primary screen, biochemical, fluorescence polarization, human. recombinant pPAFAH, FP-rhodamine probe fluorescence polarization. inhibition, % at 3.39 µM. 330,000 tested, 1.5% active;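 active = inhibition above the mean inhibition across the screen plus 3 SD, cut at about 25% in these data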;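 also: inhibitors block binding of the rhodamine activity-based probe so polarization drops; 0% = enzyme with DMSO and 100% = wells lacking pPAFAH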
RBBP9 inhibitor: human RBBP9 inhibitors, primary screen, biochemical, fluorescence polarization, FP-Rh probe, HTS; inhibition, % at 7.94 µM; recombinant RBBP9; Serine hydrolase RBBP9 (Homo sapiens), O75884; 220,000 tested, 0.2% active;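 active = inhibition above the campaign mean of all tested compounds plus 3 SD, cut at about 14% in these data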;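 also: plate controls were DMSO wells with RBBP9 for no effect and wells lacking RBBP9 protein for full effect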
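Material: RBBP9 protein. Amount: RBBP9 at 2.5 µM in dispensed solution, before mixing. Schedule: 30 min then 45 min, 25 °C. Medium: Tris buffer pH 8.0, NaCl, Pluronic. Measured by: fluorescence polarization. Measure: percent inhibition from mP, scaled between DMSO and no-protein wells. Replication: one well per compound.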
PAFAH1B3 confirm: PAFAH1B3 enzyme inhibitors, confirmation, biochemical, fluorescence polarization, human; recombinant PAFAH1B3, FP-Rh activity-based probe; shares compounds with PAFAH1B3 inh; 390 tested, 30% active; inhibition, % at 3.39 µM; AID 493032, 2011;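 active = average inhibition over triplicate runs above the hit cutoff set in the earlier primary screen, cut at about 25% in these data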;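 also: 0% = enzyme with DMSO and 100% = wells lacking PAFAH1B3 protein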
* = called active by the depositor; . = no result given.

SMILES	PAFAH1B2 FP inh	PAFAH2 FP inh	PAFAH1B3 inh	pPAFAH inh	RBBP9 inhibitor	PAFAH1B3 confirm
[O-][n+]1c2c(c3c4non(O)c4ccc31)CCCC2	5	8	28*	24	0	16
COc1ccc(NC(=O)Nc2cccc3c2O[C@H](CN(C)C(=O)Nc2ccc4c(c2)OCO4)[C@@H](C)CN([C@H](C)CO)C3=O)cc1	9	5	13	-1	.	.
Cc1nnc(SCC(=O)Nc2ccc(C(N)=O)cc2)n1-c1ccccc1	1	3	7	0	.	.
CCOC(=O)c1ccc(S(=O)(=O)N2CCN(C3CC(=O)N(c4ccc(OC)cc4)C3=O)CC2)cc1 (stereo not given)	0	-10	5	.	.	.
COc1ccc(N(/N=C2\Sc3ccccc3C2=O)C(C)=O)cc1	22	19	54*	.	-7	60*
Cc1ccc2c(c1)nc(-n1nc(C)cc1C)c1nnnn12	-6	-5	1	0	-2	.
CN(C(=O)c1ccccc1C(=O)OCC(=O)Nc1ccc(S(N)(=O)=O)cc1)c1ccccc1	3	-5	8	4	.	.
COc1cc(C2Nc3cccc4cccc(c34)N2)cc(OC)c1O	13	23	35*	6	-5	11
Cc1ccc(S(=O)(=O)Nc2ccc(O)c(Sc3ncn[nH]3)c2)cc1	8	8	9	0	-3	.
CC(C)c1ccc(OCC(=O)NNC(=S)NC(=O)c2ccco2)c(Br)c1	18	8	27*	9	.	9
CCCCCCCCCC(=O)O	9	-2	3	4	.	.
Brc1ccc(-c2csc(Nc3nc(-c4ccc(Br)cc4)cs3)n2)cc1	17	16	34*	2	-4	22
Nc1nc(NCc2ccco2)nn1-c1ccccc1	7	5	26*	3	0	8
Cc1nc(S/C(=C\c2ccc(-c3ccc(C(=O)O)c(Cl)c3)o2)C(=O)O)n[nH]1	15	29	42*	.	-10	27*
N#CCCCCN1c2cccc3cccc(c23)S1(=O)=O	1	-1	4	3	-5	.
NC(=S)NN=C1c2ccccc2-c2c(F)c(F)c(F)c(F)c21	-3	6	51*	.	.	46*
c1ccc(Nc2cccc3c(Nc4ccccc4)cccc23)cc1	0	-1	5	8	-3	.
C=CCN(C)NC(=S)Nc1ccccc1	-2	3	42*	-2	-8	14
CCc1ccc(NC(=S)Nc2cc(C(=O)O)ccc2N2CC3CC(C2)c2cccc(=O)n2C3)cc1 (stereo not given)	14	9	-3	15	6	.
COc1ccc(S(=O)(=O)N2CCC(C(=O)N(CC(C)C)C3CCS(=O)(=O)C3)CC2)cc1OC (stereo not given)	2	4	7	5	.	.
COc1cc([C@@H]2CC=C(C(=O)O)[C@H](c3ccccc3)N2S(=O)(=O)c2ccc(C)cc2)cc(OC)c1OC	3	4	4	0	.	.
COc1ccccc1CCNC(=O)C(=O)NCC1OCCN1S(=O)(=O)c1ccc([N+](=O)[O-])cc1 (stereo not given)	4	2	4	13	.	.
CN(C)c1ccc(NC2=C(Cl)C(=O)c3ccccc3C2=O)cc1	24	15	39*	15	3	23
CC1=C(C)C(=O)C(N2CCOCC2)=CC1=O	2	-3	0	.	-2	.
Nc1ccc2nn(-c3ccc(F)cc3)nc2c1	1	6	28*	5	.	11
SMILES	PAFAH1B2 FP inh	PAFAH2 FP inh	PAFAH1B3 inh	pPAFAH inh	RBBP9 inhibitor	PAFAH1B3 confirm
CCc1ccc(NC2=CC(=O)C(=O)c3ccccc32)cc1	9	18	59*	.	.	37*
O=C(NCCO)c1ccc(Cl)c(Cl)c1	-6	-4	3	0	-6	.
COc1ccc(/C=N/NC(=O)c2cc(O)c(O)c(O)c2)cc1Cn1cc([N+](=O)[O-])cn1	7	15	39*	.	7	8
COC(=O)c1ccccc1NC1=C/C(=N\S(=O)(=O)c2cccs2)c2ccccc2C1=O	19	9	55*	21	7	52*
O=C(COc1ccc(F)cc1F)Nc1cccnc1	1	-4	4	4	.	.
Nc1nn2c(C(F)(F)F)cc(=O)[nH]c2c1N=Nc1cccc(F)c1	11	14	16	11	-4	.
CC(=O)Nc1ccc(S(=O)(=O)/N=C2\C(=O)c3ccccc3C([O-])=C2n2cc[n+](-c3ccccn3)c2)cc1	11	7	38*	7	-2	19
O=C(O)CN1C(=O)/C(=C/c2ccsc2)SC1=S	.	.	.	4	3	.
Cc1c(N=C2C=CC(=O)c3ccccc32)c(=O)n(-c2ccccc2)n1C	21	19	47*	.	3	37*
C/C(=N/Nc1ccc(C(=O)O)cc1)c1ccc2c(c1)Nc1ccccc1S2	6	25	26*	.	.	19
Cc1cccc(OCC(=O)NNC(=O)c2ccccc2OCc2c(C)noc2C)c1	5	2	10	0	.	.
Cc1cccc2c1NC(=O)C2=O	14	16	36*	.	.	25
Nc1nnc(-c2cccc(F)c2)s1	-1	10	9	0	3	.
Cc1nc2ccc(NS(=O)(=O)c3ccc(C)c(C)c3)cc2s1	2	-4	0	5	-10	.
CCN(CC)C(=O)CSc1nc2ccccc2c(=O)n1-c1cccc(OC)c1	-3	3	1	-3	-5	.
O=C(COC(=O)Cc1ccc(F)cc1)NC1CCCC1	3	9	13	11	.	.
COc1ccc(/C(C)=N/Nc2cccc(C(=O)O)c2)cc1OC	3	3	-8	5	-3	.
CCn1c(SCC(=O)Nc2c(C)n(C)n(-c3ccccc3)c2=O)nc2c1c(=O)n(C)c(=O)n2C	.	.	.	-2	0	.
COC/C=C/C1=CC2=CC(=O)C(C)(OC(=O)c3cnc4ccccc4n3)C(=O)C2=CN1C1CC1 (stereo not given)	6	-1	1	-3	.	.
O=C(CNC(=O)c1ccccc1)OCC(=O)N1N=C(c2ccc(Cl)cc2)CC1c1ccco1 (stereo not given)	0	9	9	14	-1	.
CCCCn1c(N)c(N(CC(C)C)C(=O)c2ccc(Cl)c(S(=O)(=O)N3CCCC3)c2)c(=O)[nH]c1=O	-3	0	-3	-2	.	.
CCOc1ccccc1/C=C/c1nc2ccccc2[nH]c1=O	6	1	28*	.	.	7
Cc1[nH]c2ccccc2c1/C=N/Nc1nc(N2CCCCC2)nc(N2CCCCC2)n1	12	-10	26*	8	-9	9
